Data taken from ChEMBL document CHEMBL1155843, “Selective alkylation of beta(II)-tubulin and thioredoxin-1 by structurally related subsets of aryl chloroethylureas leading to either anti-microtubules or redox modulating agents” (2008).
Activity calls are given as the source filed them. The rule behind the calls is not given here.

How the values were obtained:
MCF7 [1] = test: Cell cycle arrest in human MCF7 cells assessed as accumulation at G0/G1 phase at 2 times GI50 after 24 hrs by flow cytometry; format: functional
Method in brief: (§1)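 Cells were trypsinized, PBS-washed, fixed in ice-cold ethanol, and stained with propidium iodide plus RNase for 30 min at room temperature. G0/G1, S and G2/M fractions were measured by flow cytometry.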

MCF7 [2] = test: Cell cycle arrest in human MCF7 cells assessed as accumulation at S phase at 2 times GI50 after 24 hrs by flow cytometry; format: functional; method in brief: as §1
MCF7 [3] = test: Cell cycle arrest in human MCF7 cells assessed as accumulation at G2/M phase at 2 times GI50 after 24 hrs by flow cytometry; format: functional; method in brief: as §1
M21 [4] = test: Induction of beta2-tubulin alkylation in human M21 cells at 2 times GI50 by Western blot analysis; format: cell-based
Method in brief: (§2)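 Floating and adherent cells were pooled and lysed in boiled Laemmli buffer; protein was measured by Lowry. 20 µg per lane ran on 10% SDS-PAGE and was blotted with anti-βII-tubulin (1:500), HRP anti-mouse (1:2500) and ECL. Alkylation was scored as a faster-migrating βII-tubulin band.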

M21 [5] = test: Inhibition of nuclear translocation of thioredoxin-1 from cytosol in human M21 cells at 2 times GI50 after 16 hrs by immunocytofluorescence; format: functional, cell-based
Method in brief: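 Cells were fixed in 3.7% formaldehyde (20 min), permeabilized with 0.1% saponin and blocked with 3% BSA. Staining used anti-Trx-1 monoclonal (1:200, 2 h, 37 °C) and Alexa-488 anti-mouse IgG (1:1000, 1 h). Trx-1 cytosol/nucleus localization was read by confocal immunofluorescence.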

MCF7 [6] = test: Antiproliferative activity against human MCF7 cells after 48 hrs by sulforhodamine B method; format: functional; conditions: for GI50: MCF7, 48 h
Method in brief: (§3)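 Seeding per well: 5 × 10³ HT-29 cells, or 3.5 × 10³ M21 or MCF-7 cells. Drugs were dissolved fresh in DMSO and serially diluted in medium (final range 100 to 0.3), with DMSO held at 0.12%. Cells were exposed for 48 h, fixed with cold TCA (10% final, 1 h, 4 °C) and stained with 0.1% SRB for 15 min. Dye was solubilized in 10 mM Tris and read at A585. Day-0 OD was subtracted, inhibition was calculated against DMSO cells, and n ≥ 3.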

M21 [7] = test: Antiproliferative activity against human M21 cells after 48 hrs by sulforhodamine B method; format: functional; conditions: for GI50: M21, 48 h; method in brief: as §3
HT-29 = test: Antiproliferative activity against human HT29 cells after 48 hrs by sulforhodamine B method; format: functional; conditions: for GI50: HT-29, 48 h; method in brief: as §3
M21 [8] = test: Induction of beta2-tubulin alkylation in human M21 cells at 50 nM by Western blot analysis; format: cell-based
Method in brief: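 Same M21 Western blot workflow (pooled cells, Laemmli lysis, 20 µg on 10% SDS-PAGE, anti-βII-tubulin 1:500, ECL), except that vinblastine, colchicine and paclitaxel were applied at 50 nM for 16, 24 and 48 h at 37 °C. The alkylated form appeared as a lower-apparent-MW band.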

M21 [9] = test: Inhibition of nuclear translocation of thioredoxin-1 from cytosol in human M21 cells at 50 nM after 16 hrs by immunocytofluorescence; format: functional, cell-based
Method in brief: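 Reference agents colchicine or vinblastine were applied at 50 nM to M21 cells on fibronectin-coated coverslips. Cells were fixed in formaldehyde, permeabilized with saponin, and stained with anti-Trx-1 (1:200, 2 h, 37 °C) and Alexa-488 secondary. Nuclear versus cytosolic Trx-1 was assessed by confocal microscopy.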

M21 [10] = test: Induction of beta2-tubulin alkylation in human M21 cells at 2 times GI50 after 48 hrs by Western blot analysis; format: cell-based; method in brief: as §2

Structure (SMILES) | Activity (MCF7 [1]) [%] | Activity (MCF7 [2]) [%] | Activity (MCF7 [3]) [%] | Activity (M21 [4]) | Activity (M21 [5]) | GI50 (M21 [7]) [µM] | other results
O=C(NCCCl)NC1c2ccccc2-c2ccccc21 | 63 | 29 | 8 | inactive | inactive | – | –
CC1(c2ccc(NC(=O)NCCCl)cc2)CCCCC1 | 60 | 9 | 31 | inactive | Active | 16 | GI50 (MCF7 [6]): 18 µM; GI50 (HT-29): 7.8 µM
O=C(NCCCl)Nc1ccc(N2CCOCC2)cc1 | – | – | – | inactive | – | – | Activity (MCF7 [6]): inactive; Activity (M21 [7]): inactive; Activity (HT-29): inactive
O=C(NCCCl)Nc1ccc(Oc2ccccc2)cc1 | 15 | 20 | 65 | inactive | inactive | – | –
O=C(CCl)NC(=O)Nc1ccccc1 | – | – | – | inactive | inactive | 6.9 | –
CCCC1(c2ccc(NC(=O)NCCCl)cc2)CCCCC1 | 73 | 14 | 13 | inactive | Active | 36 | GI50 (MCF7 [6]): 23 µM; GI50 (HT-29): 18 µM
O=C(NCCCl)Nc1ccc(OC2CCCC2)cc1 | – | – | – | inactive | Active | – | –
O=C(NCCCl)Nc1ccccc1 | 59 | 22 | 19 | inactive | inactive | – | Activity (MCF7 [6]): inactive; Activity (M21 [7]): inactive; Activity (HT-29): inactive
COc1cc2c(c(OC)c1OC)-c1ccc(OC)c(=O)cc1[C@@H](NC(C)=O)CC2 | – | – | – | inactive | – | – | Activity (M21 [8]): inactive; Activity (M21 [9]): inactive
O=C(CCl)NC(=O)Nc1ccc(N2CCOCC2)cc1 | – | – | – | inactive | – | 8.3 | –
CC(=O)O[C@H]1C(=O)[C@@]2(C)[C@H]([C@H](OC(=O)c3ccccc3)[C@]3(O)C[C@H](OC(=O)[C@H](O)[C@@H](NC(=O)c4ccccc4)c4ccccc4)C(C)=C1C3(C)C)[C@]1(OC(C)=O)CO[C@@H]1C[C@@H]2O [PACLITAXEL] | 9 | 11 | 80 | inactive | – | – | Activity (M21 [8]): inactive; Activity (M21 [9]): inactive
O=C(NCCCl)Nc1ccc(OC2CCCCC2)cc1 | – | – | – | inactive | Active | – | –
O=C(NCCCl)Nc1ccc(OC2CCCCCCC2)cc1 | 70 | 14 | 16 | inactive | Active | 26 | GI50 (MCF7 [6]): 18 µM; GI50 (HT-29): 14 µM
O=C(NCCCl)Nc1ccc(C2CCCCC2)cc1 | – | – | – | inactive | Active | – | –
O=C(NCCCl)Nc1ccc(C2CCCC2)cc1 | 63 | 24 | 13 | inactive | – | 27 | GI50 (MCF7 [6]): 26 µM; GI50 (HT-29): 18 µM
c1ccc(NC2=NCCO2)cc1 | – | – | – | inactive | inactive | 81 | –
O=C(NCCCl)Nc1ccc2c(c1)Cc1ccccc1-2 | 11 | 57 | 32 | – | inactive | – | Activity (M21 [10]): Active
CC(C)(C)c1ccc(NC2=NCCO2)cc1 | – | – | – | inactive | inactive | – | –
CCNC(=O)Nc1ccc(C2CCCCC2)cc1 | 55 | 23 | 22 | inactive | inactive | – | Activity (MCF7 [6]): inactive; Activity (M21 [7]): inactive; Activity (HT-29): inactive
O=C(NCCCl)Nc1ccc(OC2CCCCCC2)cc1 | – | – | – | inactive | Active | – | GI50 (HT-29): 13 µM
O=C(NCCCl)Nc1cccc(Oc2ccccc2)c1 | 44 | 26 | 30 | – | inactive | – | Activity (M21 [10]): Active
CC(C)(C)c1ccc(NC(=O)NC(=O)CCl)cc1 | – | – | – | inactive | Active | – | –
